Data as given in ChEMBL document CHEMBL4229392, “An Efficient Buchwald-Hartwig/Reductive Cyclization for the Scaffold Diversification of Halogenated Phenazines: Potent Antibacterial Targeting, Biofilm Eradication, and Prodrug Exploration” (J Med Chem, 2018).
Values after ≈ are worked out from the molar mass of the structure shown. Active and inactive are the calls of the source. No cut-off for these calls is given here.

Key:
[1] = Hemolytic activity in human RBC at 200 uM after 1 hr relative to control; type: ADME, cell-based, Erythrocyte; conditions: red blood cells (erythrocytes), read-out: Activity
Outline: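 Human RBCs drawn fresh into EDTA were washed three times in Tris-buffered saline (0.01 M Tris, 0.155 M NaCl, pH 7.2). 2% hRBC suspension was added to compound from DMSO stock, final 200 µM, for 1 h at 37 °C, then centrifuged and supernatant OD405 read. Scaled between DMSO (0%) and Triton X (100%). Three independent experiments.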

Staphylococcus aureus [2] = assay: Induction of biofilm eradication of methicillin-resistant Staphylococcus aureus 2 after 24 hrs by calgary biofilm device method; type: functional
Outline: (§1)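 Calgary device: biofilms established 24 h at 37 °C from mid-log culture diluted 1,000-fold in TSBG (0.5% glucose), washed, exposed 24 h to 2-fold serial dilutions, then peg lid moved to fresh TSBG for 24 h recovery. MBEC = lowest concentration giving no turbidity; at least three independent experiments.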

Staphylococcus aureus [3] = assay: Bactericidal activity against methicillin-resistant Staphylococcus aureus 2 planktonic cells after 24 hrs by calgary biofilm device method; type: organism-based
Outline: (§2)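 Biofilms grown 24 h at 37 °C on Calgary device pegs from mid-log culture diluted 1,000-fold in TSB + 0.5% glucose; washed pegs challenged 24 h at 37 °C with 2-fold serial dilutions. Challenge medium subcultured into fresh TSBG overnight; MBC = concentration without visible turbidity; at least three independent experiments.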

[4] = system: Staphylococcus epidermidis; assay: Bactericidal activity against methicillin-resistant Staphylococcus epidermidis ATCC 35984 planktonic cells after 24 hrs by calgary biofilm device method; type: organism-based; outline: as §2
Staphylococcus aureus [5] = assay: Induction of biofilm eradication of methicillin-resistant Staphylococcus aureus BAA-44 after 24 hrs by calgary biofilm device method; type: functional; outline: as §1
[6] = system: Staphylococcus epidermidis; assay: Induction of biofilm eradication of methicillin-resistant Staphylococcus epidermidis ATCC 35984 after 24 hrs by calgary biofilm device method; type: functional; outline: as §1
Enterococcus faecium [7] = assay: Induction of biofilm eradication of vancomycin-resistant Enterococcus faecium ATCC 700221 after 24 hrs by calgary biofilm device method; type: functional; outline: as §1
Enterococcus faecium [8] = assay: Antibacterial activity against vancomycin-resistant Enterococcus faecium ATCC 700221 after 16 to 18 hrs by broth microdilution method; type: functional
Outline: (§3)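 CLSI broth microdilution in Lysogeny Broth, eleven two-fold dilutions spanning 0.10–100 µM; ~10^5 cells per well from log-phase culture; DMSO vehicle (top 1% v/v). MIC = lowest concentration preventing growth after 16–18 h at 37 °C, supported by OD600; three independent experiments.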

Staphylococcus aureus [9] = assay: Induction of biofilm eradication of methicillin-resistant Staphylococcus aureus BAA-1707 after 24 hrs by calgary biofilm device method; type: functional; outline: as §1
Enterococcus faecium [10] = assay: Bactericidal activity against vancomycin-resistant Enterococcus faecium ATCC 700221 planktonic cells after 24 hrs by calgary biofilm device method; type: organism-based; outline: as §2
Staphylococcus aureus [11] = assay: Bactericidal activity against methicillin-resistant Staphylococcus aureus BAA-1707 planktonic cells after 24 hrs by calgary biofilm device method; type: organism-based; outline: as §2
[12] = system: Staphylococcus epidermidis; assay: Antibacterial activity against methicillin-resistant Staphylococcus epidermidis ATCC 35984 after 16 to 18 hrs by broth microdilution method; type: functional
Staphylococcus aureus [13] = assay: Antibacterial activity against methicillin-resistant Staphylococcus aureus BAA-1707 after 16 to 18 hrs by broth microdilution method; type: functional; outline: as §3
[14] = Metal chelating activity assessed as compound-Fe2+ complex formation at 5 mM by UV-vis spectrometry
Outline: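 HP solutions given ammonium iron(II) sulfate hexahydrate; UV-vis scans 300–700 nm in 2 nm steps, λmax 374 nm. Loss of absorbance at 374 nm taken as loss of free hydroxyphenazine and formation of phenazine–iron(II) complex.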

[15] = Metal chelating activity assessed as compound-copper complex formation by UV-vis spectrometry
Staphylococcus aureus [16] = assay: Antibacterial activity against methicillin-resistant Staphylococcus aureus 2 after 16 to 18 hrs by broth microdilution method; type: functional; outline: as §3
HeLa = assay: Cytotoxicity against human HeLa cells after 24 hrs by LDH release assy; type: cell-based
Outline: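 HeLa cells in DMEM with 10% FBS at 37 °C, 5% CO2, dosed at 70-80% confluence with compound diluted in medium at 25, 50 and 100 µM for 24 h. Supernatant mixed with LDH reaction mixture, 30 min at room temperature, stopped, A490 read. Triton X-100 (2% v/v) as maximal-release control, medium only as no-death control, DMSO as vehicle. Three independent experiments.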

[17] = Half life in human serum by LC-MS analysis; type: ADME, cell-free
Outline: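 Human serum pre-warmed to 37 °C, spiked with prodrug from 10 mM DMSO stock plus internal standard, vortexed, then held 1 to 60 min. At each time point, acetonitrile with 0.5% formic acid was added to precipitate proteins. Released active HP was quantified as its ratio to internal standard against standard curves.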

Staphylococcus aureus [18] = assay: Antibacterial activity against methicillin-resistant Staphylococcus aureus BAA-1707 after 16 hrs by agar diffusion method; type: functional
[19] = system: Staphylococcus epidermidis; assay: Induction of biofilm eradication of methicillin-resistant Staphylococcus epidermidis ATCC 35984 at 1 to 10 uM after 24 hrs by live/dead staining-based fluorescence microscopic method; type: functional, organism-based
Outline: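 MRSE 35984 mid-log culture diluted 1:1,000, biofilms grown 24 h at 37 °C in compartment dishes, saline-washed, then treated at 1, 5 and 10 µM in fresh medium for 24 h at 37 °C; DMSO negative control. After saline wash, live/dead stained biofilms imaged by fluorescence microscopy; three independent experiments.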

Staphylococcus aureus [20] = assay: Bactericidal activity against methicillin-resistant Staphylococcus aureus BAA-44 planktonic cells after 24 hrs by calgary biofilm device method; type: organism-based; outline: as §2
[21] = system: Mycobacterium tuberculosis; assay: Antibacterial activity against Mycobacterium tuberculosis H37Ra ATCC 25177 after 7 days; type: functional; conditions: H37Ra ATCC 25177, 168 h
Outline: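 M. tuberculosis H37Ra grown two weeks in Middlebrook 7H9, diluted to OD600 0.01; two-fold serial dilutions 0.024–50 µM (streptomycin positive control, 0.16–340 µM); final DMSO 0.5%. Incubated 7 days at 37 °C; MIC = lowest concentration with no growth, OD600 recorded; three independent experiments.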

`CN[C@H](CC(C)C)C(=O)N[C@H]1C(=O)N[C@@H](CC(N)=O)C(=O)N[C@H]2C(=O)N[C@H]3C(=O)N[C@H](C(=O)N[C@H](C(=O)O)c4cc(O)cc(O)c4-c4cc3ccc4O)[C@H](O)c3ccc(c(Cl)c3)Oc3cc2cc(c3O[C@@H]2O[C@H](CO)[C@@H](O)[C@H](O)[C@H]2O[C@H]2C[C@](C)(N)[C@H](O)[C@H](C)O2)Oc2ccc(cc2Cl)[C@H]1O` [VANCOMYCIN] gave a hemolysis at 1 h, 200 µM [1] of no more than 1%, an MBEC (Staphylococcus aureus [2]) greater than 2000 µM and an MBC (Staphylococcus aureus [3]) of 3 µM (≈ 4.35 µg/mL). For the same molecule, the MBC [4] was 3 µM (≈ 4.35 µg/mL), the MBEC (Staphylococcus aureus [5]) was greater than 2000 µM and the MBEC [6] was greater than 2000 µM. For the same molecule, the MBEC (Enterococcus faecium [7]) was 150 µM, the MIC (Enterococcus faecium [8]) was greater than 100 µM and the MBEC (Staphylococcus aureus [9]) was greater than 2000 µM. The MBC (Enterococcus faecium [10]) was greater than 200 µM and the MBC (Staphylococcus aureus [11]) was 3.9 µM (≈ 5.65 µg/mL).

`CCc1cccc2nc3c(Br)cc(Br)c(O)c3nc12` showed an MIC [12] greater than 100 µM, an MIC (Staphylococcus aureus [13]) greater than 100 µM and an MIC (Enterococcus faecium [8]) greater than 100 µM. For the same molecule, the Activity [14] was “inactive” and the Activity [15] was “inactive”.

With `CC(C)(C)c1ccc2nc3c(O)c(Br)cc(Br)c3nc2c1` the hemolysis at 1 h, 200 µM [1] was no more than 1%, the MBEC (Staphylococcus aureus [2]) was 3.13 µM and the MIC [12] was 0.1 µM (≈ 0.041 µg/mL). It also gave an MBC (Staphylococcus aureus [3]) of 3.13 µM (≈ 1.28 µg/mL), an MBC [4] of 6.25 µM (≈ 2.56 µg/mL) and an MIC (Staphylococcus aureus [16]) of 0.1 µM (≈ 0.041 µg/mL). The MIC (Staphylococcus aureus [13]) was 0.1 µM (≈ 0.041 µg/mL), the MBEC [6] was 3.13 µM and the MIC (Enterococcus faecium [8]) was 0.1 µM (≈ 0.041 µg/mL). The IC50 (HeLa) was greater than 100 µM and the MBC (Enterococcus faecium [10]) was 1.56 µM (≈ 0.64 µg/mL).

For `CC1=C(C)C(=O)C(COC(=O)OCOc2c(Br)cc(Br)c3nc4cc(Cl)ccc4nc23)=C(C)C1=O`, the hemolysis at 1 h, 200 µM [1] was 2.7%, the MBC [4] was 12.5 µM (≈ 7.81 µg/mL) and the MIC (Staphylococcus aureus [13]) was 0.15 µM (≈ 0.0937 µg/mL). For the same molecule, the half-life [17] was 11.4 min, the MBEC [6] was 25 µM and the MBEC (Enterococcus faecium [7]) was 3.13 µM. For the same molecule, the MIC (Enterococcus faecium [8]) was 1.56 µM (≈ 0.974 µg/mL), the “inhibition zone (IZ)” value (Staphylococcus aureus [18]) was 2.86 cm2 and the MBEC (Staphylococcus aureus [9]) was 12.5 µM. For the same molecule, the IC50 (HeLa) was greater than 100 µM, the MBC (Enterococcus faecium [10]) was 3.13 µM (≈ 1.96 µg/mL) and the MBC (Staphylococcus aureus [11]) was 6.25 µM (≈ 3.9 µg/mL).

In the case of `Oc1c(Br)cc(Br)c2nc3cc(Cl)ccc3nc12`, the hemolysis at 1 h, 200 µM [1] is reported as no more than 1%, the MBEC (Staphylococcus aureus [2]) is reported as 25 µM and the Activity [19] is reported as “Active”. It also gave an MIC [12] of 0.1 µM (≈ 0.0388 µg/mL), an MBC (Staphylococcus aureus [20]) of 6.25 µM (≈ 2.43 µg/mL) and an MBC (Staphylococcus aureus [3]) of 6.25 µM (≈ 2.43 µg/mL). It also gave an MBC [4] of 6.25 µM (≈ 2.43 µg/mL), an MIC (Staphylococcus aureus [16]) of 0.1 µM (≈ 0.0388 µg/mL) and an MIC [21] of 3.13 µM (≈ 1.22 µg/mL). For the same molecule, the MIC (Staphylococcus aureus [13]) was 0.038 µM (≈ 0.0148 µg/mL), the MBEC [6] was 37.5 µM and the Activity [14] was “Active”. The “inhibition zone (IZ)” value (Staphylococcus aureus [18]) was 4.25 cm2, the MBEC (Staphylococcus aureus [9]) was 4.69 µM and the IC50 (HeLa) was greater than 100 µM. For the same molecule, the Activity [15] was “Active”.

With `Oc1c(Br)cc(Br)c2nc3cc(Oc4ccccc4)ccc3nc12` the hemolysis at 1 h, 200 µM [1] was no more than 1%, the MIC [12] was 0.1 µM (≈ 0.0446 µg/mL) and the MBC (Staphylococcus aureus [20]) was 25 µM (≈ 11.2 µg/mL). For the same molecule, the MIC (Staphylococcus aureus [16]) was 0.39 µM (≈ 0.174 µg/mL), the MIC [21] was 6.25 µM (≈ 2.79 µg/mL) and the MIC (Staphylococcus aureus [13]) was 0.075 µM (≈ 0.0335 µg/mL). It also gave an MIC (Enterococcus faecium [8]) of 0.2 µM (≈ 0.0892 µg/mL) and an IC50 (HeLa) greater than 100 µM.
